Source: ChEMBL document CHEMBL1124161, “4-Hydroxy-3-quinolinecarboxamides with antiarthritic and analgesic activities” (J Med Chem, 1988)
Active and inactive are the calls of the source. No cut-off for these calls is given here.

Assays:
[1] = tested on: Mus musculus; experiment: Analgesic activity against acetic acid induced writhing test in mouse after peroral administration; format: functional
[2] = tested on: Rattus norvegicus; experiment: Anti-arthritis activity against adjuvant-induced arthritis in rats after peroral administration; format: functional
Method in brief: (§1)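 Groups of five male Lewis rats, 40–50 days old, given intraplantar injection in right hind paw of 0.6 mg Mycobacterium butyricum in 0.1 mL Bayol 55. Drug given in food from adjuvant day to day 17. Injected and noninjected hind paw volumes measured day 17 against normal controls. ED50 by least-squares curve fitting or Litchfield–Wilcoxon probit.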

[3] = tested on: Rattus norvegicus; experiment: Antiinflammatory activity against carrageenan-induced foot edema after peroral administration in rat; format: functional; conditions: po
Method in brief: (§2)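 Groups of eight male Sprague-Dawley rats (150–180 g) dosed orally at the time of subplantar injection of 0.5 mg carrageenin. Paw volume difference measured before and 5 h after injection. Expressed as ED40, estimated graphically or by Litchfield–Wilcoxon probit analysis.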

[4] = tested on: Mus musculus; experiment: Analgesic activity against acetic acid induced writhing test in mouse administered po at 100 mg/kg; IA=Inactive; format: functional, organism-based; parameters: dose 100 mg/kg
Method in brief: (§3)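 Female mice (20–22 g), groups of 10, fasted 7 h; drug given orally 30 min before intraperitoneal injection of 0.2 mL 1% aqueous acetic acid. Stretching/writhing movements counted from minute 5 to 20 after irritant.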

[5] = tested on: Rattus norvegicus; experiment: Antiarthritis activity against adjuvant-induced arthritis in rats administered po at 10 mg/kg; IA=Inactive; format: functional, organism-based; parameters: dose 10 mg/kg
[6] = tested on: Mus musculus; experiment: Analgesic activity against acetic acid induced writhing test in mouse after peroral administration, treatment 6 hr before testing; format: functional; conditions: po
Method in brief: (§4)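 Groups of 10 female mice (20–22 g), fasted 7 h, dosed orally 6 h before ip injection of 0.2 mL 1% aqueous acetic acid. Stretching and writhing movements counted from minute 5 to 20 after irritant. ED50 evaluated graphically or by computerized least-squares curve fitting.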

[7] = tested on: Rattus norvegicus; experiment: Ulcerogenic effect after oral administration (gastric ulcer); format: functional
Method in brief: (§5)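 Groups of eight female rats (120–150 g), fasted 24 h, dosed orally; killed 7 h later and stomachs scored. Ulceration index = (mean ulcer degree × rats with ulcers / number of rats) × 100, ulcers being scores above 0.5. ED100 (index 100, max 300) read graphically.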

[8] = tested on: Rattus norvegicus; experiment: Ulcerogenic effect after oral administration (intestinal ulcer); format: functional
Method in brief: (§6)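 Nonfasted male rats (150–180 g) killed 24 h after oral dosing, and intestinal ulcers scored. Ulceration index = (mean degree × rats with ulcers / rats) × 100. ED100 (index 100) determined graphically.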

[9] = species on record: Rattus norvegicus; experiment: Antiarthritis activity against adjuvant-induced arthritis in rats; format: functional; method in brief: as §1
[10] = tested on: Rattus norvegicus; experiment: Antiinflammatory activity against carrageenan-induced foot edema in rat after peroral administration; format: functional; conditions: po; method in brief: as §2
[11] = molecular target: T1, Polyunsaturated fatty acid 5-lipoxygenase (Rattus norvegicus, UniProt P12527); experiment: Inhibition of 5-lipoxygenase from rat peritoneal neutrophils in vitro
T1 sequence (P12527 whole entry): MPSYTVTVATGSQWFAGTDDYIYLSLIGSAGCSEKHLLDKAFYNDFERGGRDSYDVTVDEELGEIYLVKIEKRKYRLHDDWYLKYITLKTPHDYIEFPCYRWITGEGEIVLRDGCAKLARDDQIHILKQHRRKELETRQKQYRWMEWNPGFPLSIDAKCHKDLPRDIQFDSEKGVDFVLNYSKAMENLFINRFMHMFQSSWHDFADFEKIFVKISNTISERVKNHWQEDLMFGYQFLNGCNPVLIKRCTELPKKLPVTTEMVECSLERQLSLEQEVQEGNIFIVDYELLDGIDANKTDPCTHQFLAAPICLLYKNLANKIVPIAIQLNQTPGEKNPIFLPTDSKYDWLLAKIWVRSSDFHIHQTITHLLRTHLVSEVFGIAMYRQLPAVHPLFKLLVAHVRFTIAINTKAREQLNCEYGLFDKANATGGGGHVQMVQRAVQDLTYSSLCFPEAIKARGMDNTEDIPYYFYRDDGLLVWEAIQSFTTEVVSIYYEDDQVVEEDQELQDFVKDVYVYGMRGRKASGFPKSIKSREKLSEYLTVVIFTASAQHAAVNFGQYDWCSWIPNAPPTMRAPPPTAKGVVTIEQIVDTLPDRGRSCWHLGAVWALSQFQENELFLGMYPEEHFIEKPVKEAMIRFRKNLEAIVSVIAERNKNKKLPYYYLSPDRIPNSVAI

[12] = molecular target: T2, Cyclooxygenase (Bos taurus, UniProt O62664+O62698); experiment: Inhibition of bovine Prostaglandin G/H synthase in seminal vesicle microsomes in vitro
T2 sequence (O62664 whole entry): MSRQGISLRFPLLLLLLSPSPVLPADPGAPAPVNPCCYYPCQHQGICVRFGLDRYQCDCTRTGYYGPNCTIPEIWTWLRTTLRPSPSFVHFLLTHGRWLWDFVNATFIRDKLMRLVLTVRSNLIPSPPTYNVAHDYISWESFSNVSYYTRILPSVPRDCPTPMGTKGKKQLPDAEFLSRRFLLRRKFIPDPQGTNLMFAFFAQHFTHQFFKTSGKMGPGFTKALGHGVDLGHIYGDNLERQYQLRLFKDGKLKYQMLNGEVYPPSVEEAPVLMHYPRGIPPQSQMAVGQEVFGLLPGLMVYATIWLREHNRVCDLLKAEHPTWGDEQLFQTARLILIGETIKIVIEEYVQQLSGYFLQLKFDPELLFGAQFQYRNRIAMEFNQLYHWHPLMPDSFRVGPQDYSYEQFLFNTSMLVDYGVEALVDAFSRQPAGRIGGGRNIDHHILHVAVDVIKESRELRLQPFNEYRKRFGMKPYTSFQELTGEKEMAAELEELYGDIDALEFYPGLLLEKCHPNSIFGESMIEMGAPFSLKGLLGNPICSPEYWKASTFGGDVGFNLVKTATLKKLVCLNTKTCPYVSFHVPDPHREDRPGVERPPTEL
T2 sequence (O62698 whole entry): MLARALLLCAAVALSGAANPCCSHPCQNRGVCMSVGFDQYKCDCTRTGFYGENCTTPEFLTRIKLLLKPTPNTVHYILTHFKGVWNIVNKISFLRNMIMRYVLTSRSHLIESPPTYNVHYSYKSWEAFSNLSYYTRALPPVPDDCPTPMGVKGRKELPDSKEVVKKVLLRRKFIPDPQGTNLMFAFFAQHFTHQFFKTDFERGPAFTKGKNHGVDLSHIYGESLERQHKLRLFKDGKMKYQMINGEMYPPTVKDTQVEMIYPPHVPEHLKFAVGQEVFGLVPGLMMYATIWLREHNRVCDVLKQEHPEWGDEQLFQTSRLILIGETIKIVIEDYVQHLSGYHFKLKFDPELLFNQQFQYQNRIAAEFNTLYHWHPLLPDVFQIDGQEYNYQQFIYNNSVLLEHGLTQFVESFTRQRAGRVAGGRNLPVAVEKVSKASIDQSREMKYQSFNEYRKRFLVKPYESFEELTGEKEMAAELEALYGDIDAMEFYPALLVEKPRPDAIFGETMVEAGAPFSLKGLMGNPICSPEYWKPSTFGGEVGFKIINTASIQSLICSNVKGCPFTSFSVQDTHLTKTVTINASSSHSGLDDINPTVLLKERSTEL

[13] = tested on: Mus musculus; experiment: Analgesic activity against acetic acid induced writhing test in mouse administered po at 50 mg/kg; IA=Inactive; format: functional, organism-based; parameters: dose 50 mg/kg; method in brief: as §3
[14] = tested on: Rattus norvegicus; experiment: Antiinflammatory activity against carrageenan-induced foot edema in rat after peroral administration of 25 mg/kg; IA means Inactive; format: functional, organism-based; parameters: dose 25 mg/kg
[15] = tested on: Mus musculus; experiment: Analgesic activity against acetic acid induced writhing test in mouse after peroral administration at 25 mg/kg; IA=Inactive; format: functional, organism-based; parameters: dose 25 mg/kg; method in brief: as §3
[16] = tested on: Rattus norvegicus; experiment: Antiinflammatory activity against carrageenan-induced foot edema in rat after peroral administration of 100 mg/kg; IA=Inactive; format: functional, organism-based; parameters: dose 100 mg/kg
[17] = tested on: Mus musculus; experiment: Analgesic activity against acetic acid induced writhing test in mouse after peroral administration (treatment was 6 hr before testing); format: functional; conditions: po; method in brief: as §4
[18] = tested on: Rattus norvegicus; experiment: Ulcerogenic effect against gastric ulcer in rats after oral administration; format: functional, Stomach; method in brief: as §5
[19] = tested on: Rattus norvegicus; experiment: Antiarthritis activity against adjuvant-induced arthritis in rats after peroral administration; range is (1.9-5.3); format: functional; conditions: po; method in brief: as §1
[20] = tested on: Rattus norvegicus; experiment: Ulcerogenic effect against intestinal ulcer in rats after oral administration; format: functional; method in brief: as §6
[21] = tested on: Rattus norvegicus; experiment: Antiinflammatory activity against carrageenan-induced foot edema in rat; format: functional; method in brief: as §2
[22] = Mus musculus, po, read-out: ED50
[23] = Rattus norvegicus, po, read-out: ED50

CC(C)(C)C(O)c1nc2c(C(F)(F)F)cccc2c(O)c1C(=O)Nc1nccs1 (stereo not given)
ED50 [1, 22]: 50 mg/kg
ED50 [2, 23]: 1.5 mg/kg
ED40 [3]: 4 mg/kg

O=C(Nc1nccs1)c1c(C(O)C2CCCCC2)nc2c(C(F)(F)F)cccc2c1O (stereo not given)
ED50 [4]: inactive
ED50 [5]: inactive
ED40 [3]: > 100 mg/kg

CCC(=O)OC(CC)c1nc2c(C(F)(F)F)cccc2c(O)c1C(=O)Nc1nccs1 (stereo in doubt; 102)
ED50 [1]: 50 mg/kg
ED50 [6]: 4.6 mg/kg
ED100 [7]: >300 mg/kg
ED100 [8]: >250 mg/kg
ED50 [9]: 0.7 mg/kg
ED50 [2]: 0.7 mg/kg
ED40 [10]: 4 mg/kg
IC50 [11]: 3 µM
IC50 [12]: 2.1 µM

Cc1cc(NC(=O)c2cnc3c(C(F)(F)F)cccc3c2O)no1
ED50 [13]: inactive

COCc1nc2c(C(F)(F)F)cccc2c(O)c1C(=O)Nc1nccs1
ED50 [1, 22]: 25 mg/kg
ED50 [14]: inactive

CC(Cl)(Cl)c1nc2c(C(F)(F)F)cccc2c(O)c1C(=O)Nc1nccs1
ED50 [15]: inactive

CC(C)c1ccc2nc(C(F)(F)F)c(C(=O)Nc3nccs3)c(O)c2c1
ED50 [1, 22]: > 100 mg/kg
ED50 [16]: inactive

Cc1cnc(NC(=O)c2cnc3c(C(F)(F)F)cccc3c2O)s1
ED50 [13]: inactive

CC[C@H](N)c1nc2c(C(F)(F)F)cccc2c(O)c1C(=O)Nc1nccs1
ED50 [1, 22]: 35 mg/kg
ED50 [17]: 30 mg/kg
ED100 [18]: 80 mg/kg
ED50 [2, 23]: 5 mg/kg
ED40 [10]: 10 mg/kg
ED50 [19]: 3.1 mg/kg
ED100 [20]: >100 mg/kg
IC50 [11]: 18 µM
IC50 [12]: 1.4 µM

CCC(=O)N[C@@H](CC)c1nc2c(C(F)(F)F)cccc2c(O)c1C(=O)Nc1nccs1
ED50 [1, 22]: 20 mg/kg
ED50 [6]: 4 mg/kg
ED100 [7]: >300 mg/kg
ED100 [8]: >100 mg/kg
ED50 [9]: 3.5 mg/kg
ED50 [2, 23]: 3 mg/kg
ED40 [21]: > 100 mg/kg
IC50 [11]: 2 µM
IC50 [12]: 0.4 µM
